Reference: ChEMBL document CHEMBL1955846, “Aminopyrimidinone cdc7 kinase inhibitors” (Bioorg Med Chem Lett, 2012)

Each compound was assayed against T1, CDC7/DBF4 (Cell division cycle 7-related protein kinase/Activator of S phase kinase) (Homo sapiens, UniProt O00311) (assay: Inhibition of human CDC7/DBF4 expressed using baculovirus expression system assessed as [33P]gamma-ATP incorporation into substrate after 60 mins by gamma counting). Conditions: not given.
T1 sequence (Q9UBU7 whole entry): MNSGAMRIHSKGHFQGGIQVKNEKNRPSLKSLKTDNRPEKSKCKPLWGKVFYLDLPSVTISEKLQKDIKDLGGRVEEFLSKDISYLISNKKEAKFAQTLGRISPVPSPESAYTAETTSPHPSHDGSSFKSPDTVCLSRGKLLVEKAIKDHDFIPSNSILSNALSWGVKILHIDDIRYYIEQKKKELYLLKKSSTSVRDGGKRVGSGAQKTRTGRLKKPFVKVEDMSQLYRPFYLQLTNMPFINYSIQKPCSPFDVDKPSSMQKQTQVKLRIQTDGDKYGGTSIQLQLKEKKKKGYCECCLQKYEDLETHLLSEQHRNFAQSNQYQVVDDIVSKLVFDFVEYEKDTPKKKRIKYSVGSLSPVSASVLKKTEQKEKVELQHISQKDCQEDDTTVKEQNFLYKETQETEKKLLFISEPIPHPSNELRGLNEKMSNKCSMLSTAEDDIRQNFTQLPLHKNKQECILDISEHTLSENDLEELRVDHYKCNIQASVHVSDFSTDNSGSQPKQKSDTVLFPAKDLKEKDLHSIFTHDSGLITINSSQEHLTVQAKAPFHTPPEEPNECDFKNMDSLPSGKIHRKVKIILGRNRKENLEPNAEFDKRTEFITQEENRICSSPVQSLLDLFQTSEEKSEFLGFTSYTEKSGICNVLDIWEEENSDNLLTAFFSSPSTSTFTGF
T1 sequence (O00311 whole entry): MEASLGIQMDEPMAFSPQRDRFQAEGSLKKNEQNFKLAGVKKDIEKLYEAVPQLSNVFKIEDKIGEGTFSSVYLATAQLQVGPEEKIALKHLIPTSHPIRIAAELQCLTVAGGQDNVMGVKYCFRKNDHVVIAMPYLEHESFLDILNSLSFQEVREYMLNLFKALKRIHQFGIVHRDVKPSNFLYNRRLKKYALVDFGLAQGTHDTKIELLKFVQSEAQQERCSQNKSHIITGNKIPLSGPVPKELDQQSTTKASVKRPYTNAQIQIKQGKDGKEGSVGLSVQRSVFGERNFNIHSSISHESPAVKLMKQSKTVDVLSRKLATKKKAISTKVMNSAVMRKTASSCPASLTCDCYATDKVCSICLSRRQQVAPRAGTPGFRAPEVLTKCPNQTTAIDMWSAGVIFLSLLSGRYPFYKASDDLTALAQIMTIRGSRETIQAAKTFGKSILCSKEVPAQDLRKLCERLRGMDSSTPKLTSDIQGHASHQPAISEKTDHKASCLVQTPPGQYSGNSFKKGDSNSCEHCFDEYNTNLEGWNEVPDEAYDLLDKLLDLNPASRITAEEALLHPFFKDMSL
In the case of O=c1cc(-c2cn[nH]c2)nc(NC2CCCCC2)[nH]1, the Ki is reported as 15 nM.
Compound O=c1cc(-c2c[nH]c3ncccc23)nc(NC2CCOCC2)[nH]1 has a Ki of 0.14 nM.
Work on COC1CCN(c2nc(-c3c[nH]c4ncccc34)cc(=O)[nH]2)CC1 yielded a Ki of 0.2 nM.
For O=c1nc(-c2c[nH]c3ncccc23)nc(NC2CCCCC2)[nH]1, the Ki was 0.3 nM.
In the case of O=c1cc(-c2c[nH]c3ncccc23)nc(Nc2ccccc2)[nH]1, the Ki is reported as 0.12 nM.
O=c1cc(-c2c[nH]c3ncccc23)nc(NC2CCCCC2)[nH]1 was tested, and the Ki was less than 0.07 nM.
For O=c1cc(-c2c[nH]c3ncccc23)cc(NC2CCCCC2)[nH]1, the Ki was 0.5 nM.
COCCN(CCOC)c1nc(-c2c[nH]c3ncccc23)cc(=O)[nH]1 gave a Ki of 0.18 nM.
O=c1nc(-c2c[nH]c3ncccc23)cc(NC2CCCCC2)[nH]1 was tested, and the Ki was 1.4 nM.
For O=c1cc(-c2c[nH]c3ncccc23)nc(-c2ccccc2)[nH]1, the Ki was 0.25 nM.
For CN1CCC(Nc2nc(-c3c[nH]c4ncccc34)cc(=O)[nH]2)CC1, the Ki was 0.11 nM.
O=c1cc(-c2c[nH]c3ncccc23)nc(NCc2ccccc2)[nH]1 gave a Ki of less than 0.07 nM.
Work on CN(c1nc(-c2c[nH]c3ncccc23)cc(=O)[nH]1)C1CCCCC1 yielded a Ki of 0.09 nM.
In the case of Oc1cc(NC2CCCCC2)nc(-c2c[nH]c3ncccc23)c1, the Ki is reported as 5.4 nM.
In the case of O=c1cc(-c2ccccc2)nc(NC2CCCCC2)[nH]1, the Ki is reported as 230 nM.
Compound O=c1cc(-c2c[nH]c3ncccc23)nc(NC(c2ccccc2)c2ccccc2)[nH]1 has a Ki of 328 nM.
O=c1cc(-c2ccc3[nH]ncc3c2)nc(NC2CCCCC2)[nH]1 was tested, and the Ki was 0.5 nM.
With O=c1cc(-c2cccnc2)nc(NC2CCCCC2)[nH]1 the Ki was greater than 1200 nM.
Compound O=c1cc(-c2c[nH]c3ncccc23)nc(N2CCC(O)CC2)[nH]1 has a Ki of 0.2 nM.
Work on O=c1cc(-c2c[nH]c3ncccc23)nc(N2CCOCC2)[nH]1 yielded a Ki of 0.18 nM.
With O=c1cc(NC2CCCCC2)cc(-c2c[nH]c3ncccc23)[nH]1 the Ki was 1.1 nM.
Nc1nccc(-c2cc(=O)[nH]c(NC3CCCCC3)n2)n1 was tested, and the Ki was 5 nM.

Each compound was assayed on HCT-116 (assay: Cytotoxicity against human HCT116 cells after 3 days by CellTitre Glo assay). Conditions: HCT-116, 72 h.
Format: functional, cell-based
Summary of the method: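 HCT-116 cells seeded at 3000 cells per well and held 24 h at 37 °C. Next day, treated with serial dilutions of inhibitor. After 3 days, an equal volume of Cell Titer GLO was added and luminescence read. EC50 derived from the viability readout.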
O=c1cc(-c2c[nH]c3ncccc23)nc(NC2CCOCC2)[nH]1 was tested, and the EC50 was 2460 nM.
Compound COC1CCN(c2nc(-c3c[nH]c4ncccc34)cc(=O)[nH]2)CC1 has an EC50 of 520 nM.
Compound O=c1cc(-c2c[nH]c3ncccc23)nc(Nc2ccccc2)[nH]1 has an EC50 of 443 nM.
For O=c1cc(-c2c[nH]c3ncccc23)nc(NC2CCCCC2)[nH]1, the EC50 was 103 nM.
COCCN(CCOC)c1nc(-c2c[nH]c3ncccc23)cc(=O)[nH]1 gave an EC50 of 2210 nM.
In the case of O=c1cc(-c2c[nH]c3ncccc23)nc(-c2ccccc2)[nH]1, the EC50 is reported as 830 nM.
Compound CN1CCC(Nc2nc(-c3c[nH]c4ncccc34)cc(=O)[nH]2)CC1 has an EC50 of 7370 nM.
For O=c1cc(-c2c[nH]c3ncccc23)nc(NCc2ccccc2)[nH]1, the EC50 was 122 nM.
CN(c1nc(-c2c[nH]c3ncccc23)cc(=O)[nH]1)C1CCCCC1 showed an EC50 of 106 nM.
In the case of O=c1cc(-c2c[nH]c3ncccc23)nc(N2CCC(O)CC2)[nH]1, the EC50 is reported as 6190 nM.
Work on O=c1cc(-c2c[nH]c3ncccc23)nc(N2CCOCC2)[nH]1 yielded an EC50 of 450 nM.

The compounds below were run against T1, CDC7/DBF4 (Cell division cycle 7-related protein kinase/Activator of S phase kinase) (assay: Inhibition of CDC7/DBF4-mediated MCM2 phosphorylation in human HCT116 cells after 6 hrs by spectrophotometric analysis). Conditions: not given.
Format: cell-based, HCT-116
In the case of O=c1cc(-c2c[nH]c3ncccc23)nc(NC2CCOCC2)[nH]1, the EC50 is reported as 300 nM.
COC1CCN(c2nc(-c3c[nH]c4ncccc34)cc(=O)[nH]2)CC1 showed an EC50 of 300 nM.
Compound O=c1cc(-c2c[nH]c3ncccc23)nc(Nc2ccccc2)[nH]1 has an EC50 of 143 nM.
O=c1cc(-c2c[nH]c3ncccc23)nc(NC2CCCCC2)[nH]1 gave an EC50 of 60 nM.
COCCN(CCOC)c1nc(-c2c[nH]c3ncccc23)cc(=O)[nH]1 was tested, and the EC50 was 60 nM.
O=c1cc(-c2c[nH]c3ncccc23)nc(-c2ccccc2)[nH]1 showed an EC50 of 410 nM.
CN1CCC(Nc2nc(-c3c[nH]c4ncccc34)cc(=O)[nH]2)CC1 was tested, and the EC50 was 2610 nM.
Work on O=c1cc(-c2c[nH]c3ncccc23)nc(NCc2ccccc2)[nH]1 yielded an EC50 of 180 nM.
CN(c1nc(-c2c[nH]c3ncccc23)cc(=O)[nH]1)C1CCCCC1 showed an EC50 of 15 nM.
Work on O=c1cc(-c2c[nH]c3ncccc23)nc(N2CCC(O)CC2)[nH]1 yielded an EC50 of 1780 nM.
Work on O=c1cc(-c2c[nH]c3ncccc23)nc(N2CCOCC2)[nH]1 yielded an EC50 of 300 nM.
